Assays:
[1] = melting temperature; fluorescence melt of hairpins on a sequencing array, two-state fit, raised by 9.35 °C to match UV melts; settings: sodium 0.088 M
How it was run: (§1)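 Hairpins were imaged by Cy3 fluorescence on a sequenced MiSeq flow cell with annealed Cy3 and quencher oligos, in 50 mM Na-HEPES pH 8.0, 25 mM NaCl, in 2.5 °C steps up to 60 °C. Bootstrapped two-state fits of normalised signals gave melting temperature and folding enthalpy. Four replicates were combined by inverse variance, and fitted temperatures were raised by 9.35 °C to match UV melts.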

[2] = folding enthalpy; higher = less favourable; fluorescence melt of hairpins on a sequencing array, two-state fit; settings: sodium 0.088 M
How it was run: as §1

| Sequence | Tm [1] [°C] | folding enthalpy [2] [kcal/mol] |
| --- | --- | --- |
| GATCCCCGTTGGGATC ((((((....)))))) | 62.2 | -32.3 |
| GATCCTGCGCAGGATC ((((((....)))))) | 59.3 | -53 |
| GGCCGAGGAAACTCGACC ((.((((....)))).)) | 51.4 | -35 |
| GCGAAGGGTCGC ((((....)))) | 48.2 | -12.1 |
| GGCATAACGAAAGTTGCC (((..(((....)))))) | 50.8 | -26 |
| GTCAGACGAAAGTCGAC (((.(((....)))))) | 51.9 | -31.5 |
| GTATTGGGAAACCAATGC (.(((((....))))).) | 44.3 | -26.9 |
| GGCAGCGGAAACGCCACC ((..(((....)))..)) | 36.6 | -13.9 |
| GCACAGCGAAAGCAATGC (((..((....))..))) | 37.3 | -10.9 |
| GATCGTAATACGATC ((((((...)))))) | 53.5 | -41.5 |
| GTTCCCCGAAAGGGCAAC (((.(((....))).))) | 35.2 | -14.5 |
| GGACCGGGAAACCAGTCC ((((.((....)).)))) | 47.3 | -23.4 |
| GCGAGCGAAAGCTCTCGC ((((((....)))..))) | 52.3 | -17.4 |
| GATCCTTGCAAGGATC ((((((....)))))) | 55.4 | -41 |
| GGAGAAGAAATTCTCC ((((((....)))))) | 47.7 | -27.7 |
| GCAGCCGAAAGGCCATGC ((((((....)))..))) | 40.3 | -13.9 |
| GTGGGAGGAAACTCTCAC (((.(((....))).))) | 48.7 | -39.1 |
| GCCCGGCCGAAAGGCGGC (((..(((....)))))) | 57.6 | -13.2 |
| GTATAAGCGAAAGCTTAC (((..(((....)))))) | 33.8 | -9.03 |
| TCCTCGAAAGAGGA (((((....))))) | 52.7 | -17.6 |
| CGACTCCGGAAACGGTCG (((..(((....)))))) | 38.4 | -24.1 |
| GGTTGCGAAAGCAGACC ((((((....))).))) | 51 | -27.2 |
| GGGGGTGGAAACGCCCCC (((((.(....).))))) | 66.9 | -28.9 |
| GATCTCATTTGAGATC ((((((....)))))) | 55.5 | -37.4 |

| Sequence | Tm [1] [°C] | folding enthalpy [2] [kcal/mol] |
| --- | --- | --- |
| GACCGCGGAAACGTGGTC ((((.((....)).)))) | 62.8 | -44.8 |
| GGTATTCGAAAGAACACC (((.(((....))).))) | 39.3 | -29.4 |
| GATCTCCTTGGAGATC ((((((....)))))) | 60.5 | -47.6 |
| GTTAGCGCGAAAGCGAAC (((..(((....)))))) | 27.7 | -6.83 |
| GCTTCCGAAAGGAACAGC ((((((....)))..))) | 38.3 | -15.1 |
| GAGGCCGCGAAAGCGCTC (((..(((....)))))) | 35 | -12.8 |
| GCACAGAAATGTGC (((((....))))) | 57.2 | -33.9 |
| GATCATTTTATGATC ((((((...)))))) | 51.4 | -30.4 |
| GAGCAGGGAAACTTGCTC (((((.(....).))))) | 49 | -32.1 |
| GATCGCATTGGCGATC ((((((....)))))) | 68.8 | -33.2 |
| GCCAGGCGAAAGCATAGC ((.(.((....)).).)) | 37.8 | -11.1 |
| GCGTCTGACGC ((((...)))) | 56.7 | -24.1 |
| GACTCTGGAAACGGAGTC (((((.(....).))))) | 50.3 | -46.5 |
| GAACACGAAAGTGCGTTC ((((((....)))..))) | 31.2 | -13 |
| GATCCGTTGGCGGATC ((((((....)))))) | 59.6 | -36.5 |
| GATCGCTCGTGCGATC ((((((....)))))) | 67.2 | -41.6 |
| GGCCTAGGAAACTGGGCC ((((.((....)).)))) | 57.9 | -47.7 |
| GATTCCGAAAGGATATC ((((((....))).))) | 39.5 | -20.7 |
| GAAGACGAAAGTCTTC ((((((....)))))) | 64.5 | -37.7 |
| GGCCACGAAAGTGCCGCC ((((((....)))..))) | 59.8 | -32 |
| GATCACTCAAGTGATC ((((((....)))))) | 57 | -49.2 |
| GATAGCGAAAGCTAGATC ((((((....)))..))) | 45.2 | -15.4 |
| GATCCGACCTCGGATC ((((((....)))))) | 59.1 | -40.9 |
| GCCGTGCGAAAGCAGTGC ((..(((....)))..)) | 44.7 | -12.4 |

| Sequence | Tm [1] [°C] | folding enthalpy [2] [kcal/mol] |
| --- | --- | --- |
| GTCGGCCGAAAGGCGAC (((.(((....)))))) | 67.2 | -21.9 |
| GAGGACGAAAGTCGTCTC ((((((....)))..))) | 52.2 | -28.6 |
| GCCTTCTCGAAAGAGGGC (((..(((....)))))) | 44.3 | -23.8 |
| GTGCCGGGAAACCGGCGC (.(((((....))))).) | 67.3 | -18.2 |
| GGTAGGGGAAACCCTACC (((((((....))))))) | 64.6 | -44.1 |
| GTACTCGAAAGAGACTAC ((((((....)))..))) | 33.6 | -14.5 |
| GCTCGGCGAAAGCATAGC (((..((....))..))) | 44 | -12.3 |
| GTGGCTGGAAACGGTCAC (((.(.(....).).))) | 44.5 | -30.7 |
| GCTAGCCGAAAGGCCAGC (((.(((....))).))) | 54.3 | -20.8 |
| GCATTCCCGAAAGGGTGC (((..(((....)))))) | 43.5 | -20.9 |
| GATCATACCGATGATC ((((((....)))))) | 46.9 | -35.7 |
| GTTGTCGAAAGACAAAC ((((((....))).))) | 48.9 | -14.2 |
| GCGATCTTTCGC ((((....)))) | 51.4 | -27.5 |
| GCCCCGCGAAAGCCGAGC ((.(.((....)).).)) | 32.1 | -11.3 |
| GCAGAGCGAAAGCGCAGC ((.(.((....)).).)) | 59.6 | -19.6 |
| GCCTAGCGAAAGCGATGC ((.(.((....)).).)) | 44.1 | -13.4 |
| GTAAGGAAACTTAC (((((....))))) | 37.9 | -14.3 |
| GGCGATTCGAAAGAAGCC (((..(((....)))))) | 46.4 | -23.2 |
| GTCTTGGAAACAAGAC ((((((....)))))) | 54.9 | -35.3 |
| GCTCTGCGAAAGCTTAGC (((..((....))..))) | 44.2 | -18.5 |
| GGCACTCGAAAGAGCGCC (((.(((....))).))) | 59.3 | -53 |
| GGTACGAAAGTACC (((((....))))) | 65.8 | -30.4 |
| GGGATGGGAAACCGTTCC ((.(.((....)).).)) | 39.1 | -27 |
| GCTGCTGGAAACAGTAGC (((.(((....))).))) | 54.3 | -43.1 |

| Sequence | Tm [1] [°C] | folding enthalpy [2] [kcal/mol] |
| --- | --- | --- |
| GGGCACGAAAGTGGGCCC ((((((....)))..))) | 58.4 | -31.8 |
| GCTAGATCGAAAGATAGC (((..(((....)))))) | 36.4 | -19.4 |
| GAAAGCGAAAGCTGTTTC ((((((....)))..))) | 32 | -9.68 |
| GTTTGTCGAAAGACCAAC (((.(((....))).))) | 37.9 | -26.1 |
| GTCAATGCGAAAGCAGAC (((..(((....)))))) | 39.1 | -16.3 |
| GGGCCGTCGAAAGACCCC (((..(((....)))))) | 44.4 | -16.6 |
| ATCAGTGAAAAATCACTGAA .................... | 31.9 | -20.6 |
| GCTGATCGAAAGATTAGC (((.(((....))).))) | 51.9 | -47.2 |
| GTTATGCGAAAGCAAAC (((.(((....)))))) | 36.5 | -14.3 |
| GCGCAAGGAAACTCGCAC (.((.((....)).)).) | 27.2 | -13.1 |
| GTCCGAGGAAACCCGGAC (((((.(....).))))) | 53.2 | -40.5 |
| GTTATCCGAAAGGAAAAC (((.(((....))).))) | 40.8 | -25.2 |
| GATCTTTTCAAAGATC ((((((....)))))) | 48.7 | -43.6 |
| GCGCAAGGAAACCTGCAC (.(((.(....).))).) | 29.3 | -17 |
| GGACCGCGAAAGCGATCC (((.(((....))).))) | 59 | -27.9 |
| GGGTGCGAAAGCACGCCC ((((((....)))..))) | 55.3 | -10.2 |
| GCGACAGTCGC ((((...)))) | 46.7 | -27.8 |
| GTGCCACGAAAGTGCCAC (((.(((....))).))) | 47.6 | -20.5 |
| GGGGTTCGAAAGAACCC (((.(((....)))))) | 69.3 | -17.9 |
| GCCCTGCGAAAGCGTGGC (((..((....))..))) | 55.6 | -21.1 |
| GACAGCGAAAGCTGTGTC ((((((....)))..))) | 56.9 | -10.8 |

— the array DNA melting data of Ke et al. (doi:10.1101/2024.01.08.574731)
